Assay results: the EternaBench riboswitch data

Test system: MS2 coat protein
Assay: apparent Kd, MS2 coat protein; higher = weaker binding; RNA-MaP array; FMN 200 µM where present
Procedure, shortened: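 On Illumina sequencing-chip clusters, designs were transcribed by stalled E. coli RNA polymerase and titrated with SNAP-549-labelled MS2 coat protein (0.7 or 1.5 nM, doubling to 3 µM), without and then with constant ligand, in 100 mM Tris-HCl pH 7.5, 80 mM KCl, 4 mM MgCl2, BSA, DTT, yeast tRNA and Tween-20. Apparent Kd is the median of filtered per-cluster curve fits to green signal normalised to red-channel RNA signal and control-cluster median Fmax.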

[1] = designed as: OFF switch for flavin mononucleotide, no ligand
[2] = ligand present: flavin mononucleotide, designed as: OFF switch for flavin mononucleotide
[3] = designed as: ON switch for flavin mononucleotide, no ligand
[4] = ligand present: flavin mononucleotide, designed as: ON switch for flavin mononucleotide

| Sequence | apparent Kd [1] [nM] | apparent Kd [2] [nM] | apparent Kd [3] [nM] | apparent Kd [4] [nM] |
| --- | --- | --- | --- | --- |
| CCUUUGAAGAUCCUAAAUUUCGACAUGAGGAUCACCCAUGUGCAGGAUAUCGUGCCAGUGAUGUACGAGAAGGGCCGUCUCUGC | 160 | 155 |  |  |
| CCUUUGAAGAUCCUGGUUUUCGACAUGAGGAUCACCCAUGUGCAGGAUAUCGUGCCGGUGCUGUGCGAGAAGGGCAGUCUCAGC | 15.1 | 17.9 |  |  |
| CCUUUGUCAGGAUAUCGAAAAGGGAGGCCAAAGGCCUCCGGUGAGAAGGGACAUGAGGAUCACCCAUGUGAAAA | 77.3 | 383 |  |  |
| CGAAAUGAUAGAGGAUAUGUUAUACAUGAGGAUCACCCAUGUUUAAUGGGAUUAAUAAAUAUCUUACAGAAGGCUAUUCAAUCG | 32 | 20.7 |  |  |
| CGACUGUGAGGAUAUGGUGAGUAGUGCCUGAGCGCUGCUCACCAGAAGGCACAUGAGGAUCACCCAUGUAUGAC | 110 | 214 |  |  |
| CGAGCUGCUGUGAGGAUAUACCUAUGGAUGCGUGGGUAGAAGGCACAUGAGGAUCACCCAUGUCCUGCAGCUCG | 42.1 | 241 |  |  |
| CGAGGACAUGAGGAUCACCCAUGUAGCUACAAAACGCAGCGACAGGAUAUCCUCUGGUUCCCAUAGGAGAAGGGUCAAACCUUG |  |  | 29.4 | 47.3 |
| CGAGGCGUACAUGAGGAUCACCCAUGUACCUAACAACAAAGCAAGGAUAUCCUGGCUAUAAUACAGGAGAAGGUGUGGUCCUUA |  |  |  | 178 |
| CGAGGUGGAGUGAGGAUAUCGUGUUCGAAAGAACGUGAGAAGGCACAUGAGGAUCACCCAUGUGAUCCUGCUCG | 105 | 360 |  |  |
| CGAGUUUUUGAGAAGGCAUAUUAUAUUAUACCACAUGUUUACAUGAGGAUCACCCAUGUUUCCUAUGAGGAUAUCAGAAUAUCG | 11.8 | 10 |  |  |
| CGAUAGGACAGAGGAUAUACACAUGAGGAUCACCCAUGUAAUUACAACUCAUGAGGAUCACCCAUGUAGAAGGCUGUCCUAUCG | 397 | 430 |  |  |
| CGAUAGGACAGAGGAUAUACACAUGAGGAUCACCCAUGUGAUUACAAUUCUUAAGAUUCAAACAUGUAGAAGGCUGUCCUAUCG | 9.25 | 17.4 |  |  |
| CGAUAGGACAGAGGAUAUACGUGCUAGAGAUACUAGCAAAAUUACAACACAUGAGGAUCACCCAUGUAGAAGGCUGUCCUAUCG | 5.04 | 6.21 |  |  |
| CGAUAGGACAGAGGAUAUACGUGCUAGAGAUACUAGCAAAAUUUCCUCACAUGAGGAUCACCCAUGUAGAAGGCUGUCCUAUCG | 15.6 | 439 |  |  |
| CGAUAUACGACGGACGGAAACGUACAUGAGGAUCACCCAUGUAGAAGGCGAUCCGCAACGCGGAUUGAGGAUAUAUAGUAUACA | 20.7 | 14.6 |  |  |
| CGAUAUAUGAAGGACGGAAACGUACAUGAGGAUCACCCAUGUAGAAGGCGAUCCGCAACGCGGAUCGAGGAUAUAUAGUAUACA | 24.2 | 17.6 |  |  |
| CGAUAUAUGAAGGGCAAAGGCCCACAUGAGGAUCACCCAUGUAGAAGGCGAUCCGCAACGCGGAUCGAGGAUAUAUAGUAUACA | 8.45 | 8.1 |  |  |
| CGAUAUAUGAAGGGCGAACACGCACAUGAGGAUCACCCAUGUAGAAGGCGAUCCGCAACGCGGAUCGAGGAUAUAUAGUAUACA | 35.6 | 42.4 |  |  |
| CGAUAUUAUAGAGGAUAUGUUUAACAUGAGGAUCACCCAUGUGAGGUGGAAUUAAUGUAUAACUUACAGAAGGCUAUACAAUCG | 417 | 500 |  |  |
| CGAUCGUGUAGAGGAUAUGUUAAACAUGAGGAUCACCCAUGUAAGGUAGAAAUUUUUAUUAACAUACAGAAGGCUACACGAUCG | 8.08 | 5.66 |  |  |
| CGAUGUUAUGCAGGAUAUCUCUCUUGUUAGAGGAGAGAAGGGCAUAGGGAGACAUACGCCUUAUUACAUGAGGAUCACCCAUGU | 9.38 | 8.24 |  |  |

| Sequence | apparent Kd [1] [nM] | apparent Kd [2] [nM] | apparent Kd [3] [nM] | apparent Kd [4] [nM] |
| --- | --- | --- | --- | --- |
| CGAUUAUUGAUCCAUUUUUUCAACAUGAGGAUCACCCAUGUGCAGGAUAUCGUGAUUAUUAUCAACGAGAAGGGCAAAUUCACG | 49.5 | 145 |  |  |
| CGAUUUUAUAGAGGAUAUGUUUAACAUGAGGAUCACCCAUGUGAGGUGGAAAUAUUUAAUUACAUACAGAAGGCUAUACAAUCG | 234 | 180 |  |  |
| CGCAAGUCAGGAUAUUCGACAGGUAAAUCAGUGGAUCAGAAGGAGAAGGGACAUGAGGAUCACCCAUGUAAGUA | 49.7 | 29.4 |  |  |
| CGCAAUGAUAGAGGAUAUGUUUUACAUGAGGAUCACCCAUGUGUACAUGGAUUAAUAUAUAAGUAACAGAAGGCUAUUCAUGCG | 16.7 | 15.2 |  |  |
| CGCACUAUACAUGAGGAUCACCCAUGUAAUUAUGAGAUAGUCAGAAGGCAUUAUUAGUGAUUUAAUGAGGAUAUGAAUAGUGCG |  |  | 79.8 | 11.2 |
| CGCACUGAUAGAGGAUAUGUUUUACAUGAGGAUCACCCAUGUGUACAAGGAUCAAUAUAUUAGUAACAGAAGGCUAUUAGUGCG | 24.7 | 21.5 |  |  |
| CGCAGGAUACAGAAGGAGUUAUUGAGAGGUUUACUAGGAUAUGUUCACAUGAGGAUCACCCAUGUCAUAUGGUUUUUUAUUGCG | 12.5 | 11.7 |  |  |
| CGCCCGGGAGGAUAUCCAAUAUAUGACAUGAGGAUCACCCAUGUUUCCACUCGUACCUCCGGAGAAGGCCCGGCGC | 22.2 | 22.4 |  |  |
| CGCGAUGCGGUUGGCCCUGGGCGAGAGGAUAUGGGCAGCGAGACAUGAGGAUCACCCAUGUUUUCUCAGAAGGCUCGAGCAGGC |  |  | 181 | 17.1 |
| CGCUAAGAGAACGAUACGAGAAGACAUGAGGAUCACCCAUGUAGAAGGACAACGGAAUAAACGUUGUAGGAUAUACAUUUAGCG | 16.9 | 19.8 |  |  |
| CGCUAAGAUGGGUUUAAUGGAGCAUAGGAUAUGCUUGUACAUGAGGAUCACCCAUGUUAUAUUGUGCAGAAGGGUGCAUUUGCG |  |  | 457 | 158 |
| CGCUAAUAAAUAGUAAUAAUUGUACAGGAUAUGUUACAUGAGGAUCACCCAUGUAUUGGGUAAGAACAGAAGGGUAUAUUAGCG | 433 | 229 |  |  |
| CGCUACGUUUCGUAGCAGCUAGGUGAGGAUAUUCAAUUUUUCACAUGAGGAUCACCCAUGUAUGUGAAGAAGGCGCCUAGAAAU |  |  | 10.7 | 4.96 |
| CGCUAGCGAAUAGUAAUAAAAGUACAGGAUAUGUUACAUGAGGAUCACCCAUGUAUUGGGUAAGAACAGAAGGGUACGCUAGCG | 136 | 97.8 |  |  |
| CGCUAGUCAGGAUAUACGAACAUGUCAAAAGACGUGAAGGGACAUGAGGAUCACCCAUGUAGAAGGGACUAGCA | 35.7 | 114 |  |  |
| CGCUAGUCAGGAUAUACGAACAUGUCAAAAGACGUGAAGGGACAUGAGGAUCACCCAUGUAGAAGGGACUAGCC | 32.8 | 115 |  |  |
| CGCUAGUCAGGAUAUACGAACAUGUCAAAAGACGUGAAGGGACAUGAGGAUCACCCAUGUAGAAGGGACUAGCG | 36.8 | 206 |  |  |
| CGCUAGUCAGGAUAUACGAACAUGUCACAAGACGUGAAGGGACAUGAGGAUCACCCAUGUAGAAGGGACUAGCA | 44.1 | 171 |  |  |
| CGCUAGUCAGGAUAUACGCACAUGUCACCAGACGUGAAGGGACAUGAGGAUCACCCAUGUAGAAGGGACUAGCA | 87.9 | 203 |  |  |
| CGCUAUUACAUGAGGAUCACCCAUGUAUAUAUUGUAUUUUCGUAGGAUAUGCAGAAGAUUAAAGUGCAGAAGGACGUAAUAGCG |  |  | 29.1 | 7.48 |
| CGCUCAAUUCUUUAGGUUAGAAUCAGAAGGCGUAACAUGAGGAUCACCCAUGUAUAGAAGUGUAACGAGGAUAUGAAUUGAGCG | 8.86 | 8.25 |  |  |
